From article PMC9671271 (ACS infectious diseases, 2022)

What was measured:
[1] = tested on: C. albicans cells; test: Propidium iodide membrane permeability assay, confocal microscopy, yeast form; type: cell-based, Candida albicans SC5314; details: for membrane disruption (PI leakage): 12.5 μM Hist-5, 7.5 μM PI, 5 min, RT, PPB
[2] = tested on: C. albicans cells; details: acid form of ZQ; stated as known, no reference given; cited from earlier work
[3] = Circular dichroism titration for Zn-induced dimerization/aggregation; type: physicochemical; details: CD, 0-50 μM Hist-5 with 250 μM ZnCl2, PPB (198 nm) or 98% TFE (222 nm), 25 °C; ellipticity linear up to 50 μM
[4] = tested on: C. albicans; test: Two-dimensional broth microdilution checkerboard assay; type: cell-based, Candida albicans SC5314
[5] = tested on: C. albicans hyphae; test: Propidium iodide membrane permeability assay, hyphal form; type: cell-based, Candida albicans SC5314
Summary of the method: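 Colony from YPD agar (30 °C, 24 h) grown 24 h in SD+ at 30 °C, 200 rpm, then diluted to OD600 0.1 in SD+ with 12.5 mM N-acetylglucosamine and grown 24 h at 37 °C, 200 rpm. Cells pelleted and resuspended in PPB pH 7.4, then given 12.5 μM test peptide, 7.5 μM PI, ± ZnCl2 (0.5, 1, 2 eq). Confocal imaging at 5 min, RT; PI excitation 488 nm, emission 600–700 nm.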

O=C(O)CN(CCN(CC(=O)O)CC(=O)O)CC(=O)O [EDTA, ethylenediaminetetraacetic acid]
PI uptake into the cytosol ([1]; cells treated with EDTA and PI only, no peptide (Figure S14)): not observed

Cc1ccc(S(=O)(=O)Nc2cc(OCC(=O)O)cc3ccc(C)nc23)cc1 [ZQ, 2-methyl-8-(toluene-p-sulfonamido)-6-quinolyloxyacetic acid]
membrane permeability [2]: poor membrane permeability

DSHAKRHHGYKRKFHEKHHSHRGY [Hist-5, Histatin-5]
Zn-induced peptide dimerization/aggregation [3]: dimerization/aggregation is not occurring | effect of Zn^2+ on fungicidal activity ([4]; Zn^2+ concentration surpassing the Hist-5 concentration (Figure S9)): switched from promoting Hist-5 fungicidal activity to inhibiting it | effect of Zn^2+ supplementation on peptide activity ([4]; sub-inhibitory concentrations of Hist-5, strongest at 1:2 Zn^2+ to peptide (Figure S9)): increase in peptide activity | membrane disruption (PI leakage) ([1]; no added Zn^2+): allows leakage of PI into the cytosol | membrane disruption (PI leakage) ([1]; one or more molar equivalents of Zn^2+): did not cause dye leakage | membrane disruption (PI leakage) ([1]; submolar equivalents of Zn^2+): internalization of PI | membrane activity on hyphae (PI leakage) ([5]; 12.5 μM Hist-5, 7.5 μM PI, with Zn^2+ supplementation): protective effect against Hist-5-induced membrane disruption | membrane activity on hyphae (PI leakage) ([5]; 12.5 μM Hist-5 alone, 7.5 μM PI, 5 min, RT, PPB): able to permeabilize the cell membrane
